Only some compounds are listed: those with a hit (about 2.3% of all), similar ones and a draw of the others.
TRPC6 inhibitor = mouse TRPC6 channel inhibitors, primary screen, cell-based, HEK293, membrane potential dye; Short transient receptor potential channel 6 (Mus musculus), Q61143; ACh-evoked depolarization; active compounds read low; B-score at 10 µM; actives 1.1% (n = 310,000);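 active = B-score under library mean minus 3 SD, initial fluorescence not abnormally high, positive integrated signal ratio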;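 note: B-score derived from integrated fluorescence ratio over the kinetic read; more negative B-score means stronger inhibition of depolarization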
TRPC4 PAM = positive allosteric modulators of TRPC4, primary screen, cell-based, mouse TRPC4beta, HEK293 mu-opioid, Fluo-4 calcium; B-score at 10 µM; DAMGO EC20, Fluo-4 Ca2+ flux; active compounds read high; actives 0.42% (n = 310,000); Short transient receptor potential channel 4 (Mus musculus), Q9QUQ5;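 active = B-score of calcium response area above 5 SD of library B-scores, with initial fluorescence ratio within 5 SD of library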;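 note: B-score of integrated fluorescence ratio over time as area under calcium response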
Target sequence (Q9QUQ5 whole entry, looked up): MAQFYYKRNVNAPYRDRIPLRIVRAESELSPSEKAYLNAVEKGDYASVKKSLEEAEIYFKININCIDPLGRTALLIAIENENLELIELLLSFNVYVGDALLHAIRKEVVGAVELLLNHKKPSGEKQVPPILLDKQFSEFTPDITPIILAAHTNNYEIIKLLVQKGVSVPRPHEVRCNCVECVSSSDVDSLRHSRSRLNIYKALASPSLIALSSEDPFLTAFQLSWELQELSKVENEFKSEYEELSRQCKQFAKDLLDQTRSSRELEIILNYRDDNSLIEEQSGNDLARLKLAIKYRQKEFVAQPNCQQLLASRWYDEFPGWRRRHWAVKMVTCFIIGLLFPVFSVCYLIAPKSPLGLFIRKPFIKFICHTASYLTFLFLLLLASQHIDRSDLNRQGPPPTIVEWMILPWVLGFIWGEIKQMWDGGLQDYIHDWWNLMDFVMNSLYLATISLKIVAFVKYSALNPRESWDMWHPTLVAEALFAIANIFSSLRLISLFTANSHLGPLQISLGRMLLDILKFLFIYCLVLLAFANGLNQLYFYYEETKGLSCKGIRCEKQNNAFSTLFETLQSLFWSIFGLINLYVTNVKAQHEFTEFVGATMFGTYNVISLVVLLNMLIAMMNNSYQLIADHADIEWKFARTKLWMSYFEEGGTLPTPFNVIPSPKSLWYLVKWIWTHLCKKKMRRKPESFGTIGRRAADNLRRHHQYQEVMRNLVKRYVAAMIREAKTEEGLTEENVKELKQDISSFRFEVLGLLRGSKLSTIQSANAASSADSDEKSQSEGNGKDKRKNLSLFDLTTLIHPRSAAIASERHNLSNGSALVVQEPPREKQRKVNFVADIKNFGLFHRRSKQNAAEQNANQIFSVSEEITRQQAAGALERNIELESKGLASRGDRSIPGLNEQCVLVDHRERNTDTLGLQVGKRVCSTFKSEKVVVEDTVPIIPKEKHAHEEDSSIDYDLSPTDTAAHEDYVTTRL
TRPC4 act = activators of mouse TRPC4 channel, primary screen, Fluo4 calcium, HEK293 TRPC4beta/mu-opioid cells. B-score at 10 µM. actives 0.49% (n = 310,000). Fluo4 calcium fluorescence; active compounds read high. AID 2237, 2010. Short transient receptor potential channel 4 (Mus musculus), Q9QUQ5;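 active = B-score above 5 SD of library B-scores, and initial fluorescence ratio not above library mean plus 5 SD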;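 note: positive B-score marks a calcium rise read as TRPC4 activation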
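Incubation: 45 min room-temperature Fluo4 loading, 110 s read / System: HEK293 cells stably co-expressing mouse TRPC4beta and mu-opioid receptor / Signal: Fluo4 fluorescence, kinetic / Control set: buffer (low) and maximal DAMGO (high) / Measure: integrated baseline-normalised fluorescence ratio, converted to per-well B score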
TRPC4 inh = inhibitors of mouse TRPC4 channel, primary screen, Fluo4 calcium, HEK293 TRPC4beta/mu-opioid cells; actives 0.39% (n = 300,000); DAMGO-evoked Fluo4 calcium flux; active compounds read low; Short transient receptor potential channel 4 (Mus musculus), Q9QUQ5; B-score at 10 µM;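 active = B-score over 3 SD under the library average, no early fluorescence shift, positive overall ratio signal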
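Assay system: HEK293 cells with stable TRPC4beta plus mu-opioid receptor expression; Probe or stimulus: DAMGO in two steps, submaximal then maximal; Dosing: single-point compound dosing; Measured by: Fluo4 calcium-dye fluorescence, kinetic read; Read-out basis: B score from integrated Fluo4 fluorescence ratio.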
TRPC6 act = mouse TRPC6 channel activators, primary screen, cell-based, HEK293, membrane potential dye; HEK293-TRPC6 membrane potential dye fluorescence; active compounds read high; actives 0.13% (n = 310,000); Short transient receptor potential channel 6 (Mus musculus), Q61143; B-score at 10 µM;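 active = B-score of the integrated fluorescence ratio above library mean plus 3 SD, and starting fluorescence ratio within library mean plus 5 SD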;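 note: higher score means more depolarization so channel activation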
TRPC4 spec 2 = second selectivity test of TRPC6 inhibitors: effect on mouse TRPC4. shares compounds with TRPC6 inhibitor. HEK293 TRPC4/MOR, membrane potential dye fluorescence; channel activated by saturating DAMGO dose. inhibition, % at 10 µM. actives 42% (n = 920). AID 2776;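 active = compounds whose fluorescence signal differed from control wells by over 3 SD, either direction, in both duplicate plates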
TRPC4 spec = mouse TRPC4 modulation by TRPC6 hits, confirmation, selectivity assay for TRPC6 inhibitor project, cell-based, HEK293 TRPC4/mu-opioid, membrane potential dye; shares compounds with TRPC6 inhibitor; membrane potential fluorescence; activity change, negative = inhibition, % at 10 µM; actives 61% (n = 920); AID 2777, 2010;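 active = rise or fall in signal beyond 3 SD of buffer-only wells in both replicate plates, either sign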;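 note: integrated kinetic ratio of fluorescence range over baseline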
HEK293 MPD ctr 2-1 = nonspecific membrane potential effects, parental HEK293, confirmation, counter-screen for TRPC6 inhibitor project, cell-based, second counter screen. parental HEK293 membrane potential dye fluorescence; maximal acetylcholine challenge after compound addition. signal change vs control, % at 10 µM. shares compounds with TRPC6 inhibitor. actives 31% (n = 920);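 active = membrane potential signal moving either way by over 3 SD of the maximum-effect control, in both duplicate plates, meaning non-specific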
HEK293 MPD ctr-1 = membrane potential modulation in parental HEK293, confirmation, counter-screen for TRPC6 inhibitor project, cell-based | shares compounds with TRPC6 inhibitor | parental HEK293 membrane potential dye fluorescence | membrane potential signal change, % at 10 µM | actives 60% (n = 920);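 active = membrane potential signal shifting up or down by more than 3 SD of buffer-only wells, on both duplicate plates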
HEK293 MPD ctr-2 = parental HEK293 membrane potential modulation, confirmation, counter-screen for TRPC6 modulator project, cell-based | membrane potential signal change, % at 10 µM | shares compounds with TRPC6 inhibitor | AID 488924, 2010 | membrane potential dye fluorescence | actives 51% (n = 2,400);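 active = membrane potential signal moves up or down beyond 5 SD from buffer-only wells, on both duplicate plates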
HEK293 MPD ctr 2-2 = parental HEK293 nonspecific activity of TRPC6 modulators, second screen; shares compounds with TRPC6 inhibitor; membrane potential dye fluorescence; after compound, maximal acetylcholine stimulation; inhibition, % at 10 µM; actives 14% (n = 2,400); AID 488926;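 active = membrane potential signal drops by more than 5 SD from the mean control signal, in both duplicate plates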;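 note: plate controls were acetylcholine ECmax control wells for no effect and buffer only wells for full effect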
TRPC4 ctr mod = TRPC4 modulation by TRPC6 hit compounds, confirmation, selectivity assay for TRPC6 modulator project, cell-based, HEK293 TRPC4/mu-opioid, membrane potential dye, mouse; actives 69% (n = 2,400); shares compounds with TRPC6 inhibitor; membrane potential fluorescence; percent change from control (negative = decrease, positive = increase), % at 10 µM;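 active = membrane potential signal moved up or down beyond 5 SD of buffer control wells, in both duplicate plates, actives on both sides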;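 note: plate controls were assay buffer wells for no effect and DAMGO maximal-effect wells for full effect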
TRPC4/MOR inh 2 = mouse TRPC4 off-target activity of TRPC6 modulators, second screen. shares compounds with TRPC6 inhibitor. HEK293 TRPC4/mu-opioid, membrane potential dye fluorescence; stimulated with maximal-effect DAMGO. inhibition, % at 10 µM. actives 55% (n = 2,400). AID 488928;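 active = drop in membrane potential signal beyond 5 SD of the control wells in both duplicate plates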;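 note: TRPC4 counter screen for TRPC6 hits run under conditions tuned for TRPC6 not TRPC4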
TRPC6 block conf = mouse TRPC6 channel inhibitors, confirmation, HEK293 cells, membrane potential dye, duplicate; inhibition, % at 10 µM; actives 43% (n = 3,300); ACh-evoked depolarization; shares compounds with TRPC6 inhibitor;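 active = fluorescence ratio falls more than 5 SD below the full-stimulation control mean, in both duplicate runs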;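 note: integrated fluorescence ratio of peak minus minimum over baseline after agonist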
TRPC6 act confirm = mouse TRPC6 channel activators, confirmation, HEK293 cells, membrane potential dye, duplicate; actives 11% (n = 2,800); activation, % at 10 µM; shares compounds with TRPC6 inhibitor; HEK293-TRPC6 membrane potential dye fluorescence, FDSS;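 active = ratio signal rise beyond 5 SD above unstimulated control wells' mean, seen in both duplicate runs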;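 note: plate controls were buffer EC0 wells for no effect and acetylcholine ECmax response for full effect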
The depositor's hits bear a star; i = inactive; . = no result shown.

SMILES	TRPC6 inhibitor	TRPC4 PAM	TRPC4 act	TRPC4 inh	TRPC6 act	HEK293 MPD ctr-2	HEK293 MPD ctr 2-2	TRPC4 ctr mod	TRPC4/MOR inh 2	TRPC6 block conf	TRPC6 act confirm	others
Cc1cc(OCCCn2ccnc2)ccc1C(C)C	i	i	i	i	i	.	.	.	.	.	.
COc1ccc(S(=O)(=O)N2CCN(c3ccc4nnc(-c5ccc(F)cc5)n4n3)CC2)cc1	-6.8*	i	i	i	i	.	.	.	.	i	i	TRPC4 spec 2=i;TRPC4 spec=i;HEK293 MPD ctr 2-1=i;HEK293 MPD ctr-1=i
COC(=O)C1=NN(C(=O)c2ccc(Cl)cc2)C(O)(c2ccccc2)C1 (stereo unspecified)	i	i	59*	i	16*	321%*	i	73%*	i	.	190%*
COC(=O)c1sccc1NC(=O)CSc1ccccc1N	i	i	i	i	i	.	.	.	.	.	.
CNC(=S)N(CCCN(C)C)Cc1cc2cc3c(cc2[nH]c1=O)OCCO3	i	i	i	i	i	.	.	.	.	.	.
Cc1ccc(Cn2c(=N)c(C(=O)NCC3CCCO3)cc3c(=O)n4cccc(C)c4nc32)cc1 (stereo unspecified)	i	i	i	i	i	.	.	.	.	.	.
CC[N+](C)(C)CC/C=C1/c2ccccc2Sc2ccc(Cl)cc21	-8.8*	i	i	i	i	.	.	.	.	79%*	i	TRPC4 spec 2=i;TRPC4 spec=-11%*;HEK293 MPD ctr 2-1=i;HEK293 MPD ctr-1=i
CCOC(=O)N1CCN(C(=O)CSc2nc3ccccc3c(=O)n2-c2ccccc2)CC1	i	i	i	i	17*	118%*	i	30%*	i	.	172%*
Cc1cccc(C(=O)N2CCc3ccccc3C2)c1[N+](=O)[O-]	-5.3*	i	i	i	i	i	i	16%*	i	i	i
Cc1ccc(N=CC2=C(O)CC(C)(C)CC2=O)nc1	i	i	i	i	i	.	.	.	.	.	.
COc1ccc2nc(SCC(N)=O)[nH]c2c1	i	i	i	i	i	.	.	.	.	.	.
Cc1ccc(CNC(=O)c2cc3c(=O)n4ccccc4nc3n(CC3CCCO3)c2=N)cc1 (stereo unspecified)	-6.2*	11*	i	i	i	i	i	-36%*	52%*	64%*	i
CC(C)OC(=O)c1cccnc1SCc1cc(=O)n2ccccc2n1	-6*	i	i	i	i	i	i	i	i	i	.
CC(C)(C)NC(=O)C(=O)NN=C1CCCCCCCCCCC1	i	i	i	i	i	.	.	.	.	.	.
COc1cc(/C(C)=N/NC(=O)C(O)(c2ccccc2)c2ccccc2)ccc1O	i	i	i	i	i	.	.	.	.	.	.
CN(C)S(=O)(=O)c1cccc(NC(=O)c2ccc3c(c2)OCCO3)c1	i	i	i	i	i	.	.	.	.	.	.
CN(CC(=O)Nc1ccc(Cl)cc1)C(=O)CCc1nc2sc3c(c2c(=O)[nH]1)CCCC3	i	i	i	i	i	.	.	.	.	.	.
CCOC(=O)c1[nH]ncc1CN1CCCC(C(=O)c2ccc(SC)cc2)C1 (stereo unspecified)	-5.7*	i	i	i	i	i	i	11%*	30%*	i	.
O=C(CNC(=O)c1cccs1)NCC(=O)OCc1ccc(F)cc1	i	i	i	i	i	.	.	.	.	.	.
Cc1cccc(CSC(Nc2ccc(F)cc2)=C(C#N)C#N)c1	-5.2*	i	i	i	i	124%*	i	20%*	48%*	56%*	i
OCCNCc1ccc(OCc2ccc(Cl)cc2Cl)cc1	-6.7*	i	i	i	i	.	.	.	.	i	.	TRPC4 spec 2=68%*;TRPC4 spec=8.3%*;HEK293 MPD ctr 2-1=283%*;HEK293 MPD ctr-1=11%*
Cc1ccc[n+](Cc2ccc([N+](=O)[O-])cc2)c1	i	i	i	i	i	.	.	.	.	.	.
C[C@]12CCC[C@H](O1)c1c(cc3c(c1O)C(=O)c1c(O)cc(O)cc1C3=O)O2	i	i	i	i	13*	274%*	i	58%*	i	i	91%*
CN1CCN(c2nc3c(c(=O)[nH]c(=O)n3C)n2CCCSc2ncccn2)CC1	-5.9*	i	i	i	i	-166%*	i	-30%*	i	i	i

Screening data deposited in PubChem BioAssay by Johns Hopkins Ion Channel Center.
